Data from ChEMBL document CHEMBL4261635, “Simplified lipid II-binding antimicrobial peptides: Design, synthesis and antimicrobial activity of bioconjugates of nisin rings A and B with pore-forming peptides” (2018).
In brackets after ≈: the same amount, converted by molar mass. Activity calls are given as the source filed them. No cut-off for these calls is given here. Where a SMILES comes first, the peptide text is derived from it. [ ]: non-standard residue; d: D form. Nspe = C[C@H](NCC(=O)O)c1ccccc1; Nlys = NCCCCNCC(=O)O

Columns and labels:
Escherichia coli = assay: Antibacterial activity against Escherichia coli at 1 mg/ml after 48 hrs by agar well diffusion method; format: functional, organism-based
Summary of the method: (§1)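 Compounds dissolved at 1 mg/mL in sterile water; 25 μL placed in 8 mm wells punched in LB agar plates spread with 100 μL overnight culture (grown at 37 °C in Nutrient Broth No. 2 with shaking). Plates incubated 48 h at 37 °C (M. luteus initially at 30 °C, later 37 °C); activity scored as a visible zone of growth inhibition.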

Micrococcus luteus [1] = assay: Antibacterial activity against Micrococcus luteus at 1 mg/ml after 48 hrs by agar well diffusion method; format: functional, organism-based; summary of the method: as §1
Pseudomonas aeruginosa = assay: Antibacterial activity against Pseudomonas aeruginosa at 1 mg/ml after 48 hrs by agar well diffusion method; format: functional, organism-based; summary of the method: as §1
Micrococcus luteus [2] = assay: Antibacterial activity against Micrococcus luteus after 20 hrs by broth microdilution assay; format: functional
Summary of the method: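 Two-fold serial dilution in Nutrient Broth No. 2 containing 1% DMSO, from 0.60 mM stocks (sterile water, 1% DMSO, sonicated 30 s). Each well received 10 μL overnight M. luteus culture adjusted to OD 0.817 (of a 1 in 10 dilution), 250 μL final volume. Sealed, incubated 20 h at 37 °C, then OD read. MIC is the lowest concentration with no visible growth by eye.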

Question: `NC[C@H]1O[C@H](O[C@H]2[C@H](O)[C@@H](O[C@H]3O[C@H](CO)[C@@H](O)[C@H](N)[C@H]3O)[C@H](N)C[C@@H]2N)[C@H](O)[C@@H](O)[C@@H]1O` was tested. Which Activity (Escherichia coli) did it give?
Answer: Active

Question: What about the Activity (Micrococcus luteus [1]) of the same molecule?
Answer: Active

Question: What about the Activity (Pseudomonas aeruginosa) of the same molecule?
Answer: Active

Question: How did the Activity (Escherichia coli) turn out when `CC[C@H](C)[C@H](N)C(=O)N[C@@H](CC(=O)O)C(=O)N[C@@H](Cc1c[nH]c2ccccc12)C(=O)N[C@@H](CCCCN)C(=O)N[C@@H](CCCCN)C(=O)N[C@@H](CC(C)C)C(=O)N[C@@H](CC(C)C)C(=O)N[C@@H](CC(=O)O)C(=O)N[C@@H](C)C(=O)N[C@@H](C)C(=O)N[C@@H](CCCCN)C(=O)N[C@@H](CCC(N)=O)C(=O)N[C@H](C(=O)N[C@@H](CC(C)C)C(N)=O)[C@@H](C)CC` (H-IDWKKLLDAAKQIL-NH2) was run?
Answer: inactive

Question: And the MIC (Micrococcus luteus [2])?
Answer: 1.5 µM (≈ 2.48 µg/mL)

Question: And the Activity (Micrococcus luteus [1])?
Answer: Active

Question: And the Activity (Pseudomonas aeruginosa)?
Answer: inactive

Question: Which Activity (Escherichia coli) does the source give for `C#CCNC(=O)[C@H](CCCCN)NC(=O)[C@@H]1CS[C@@H](C)[C@H](NC(=O)[C@@H]2CSC[C@H](NC(=O)/C(=C/C)NC(=O)[C@@H](N)[C@@H](C)CC)C(=O)N[C@@H]([C@@H](C)CC)C(=O)NC(=C)C(=O)N[C@@H](CC(C)C)C(=O)N2)C(=O)N2CCC[C@H]2C(=O)NCC(=O)N1` here?
Answer: inactive

Question: And the MIC (Micrococcus luteus [2])?
Answer: > 12 µM

Question: And the Activity (Micrococcus luteus [1])?
Answer: Active

Question: What about the Activity (Pseudomonas aeruginosa) of the same molecule?
Answer: inactive

Question: For `CC[C@H](C)[C@H](NC(=O)CN)C(=O)NCC(=O)N[C@@H](CCCCN)C(=O)N[C@@H](Cc1ccccc1)C(=O)N[C@@H](CC(C)C)C(=O)N[C@@H](CCCCN)C(=O)N[C@@H](CCCCN)C(=O)N[C@@H](C)C(=O)N[C@@H](CCCCN)C(=O)N[C@@H](CCCCN)C(=O)N[C@@H](Cc1ccccc1)C(=O)NCC(=O)N[C@@H](CCCCN)C(=O)N[C@@H](C)C(=O)N[C@@H](Cc1ccccc1)C(=O)N[C@H](C(=O)N[C@@H](CCCCN)C(=O)N[C@H](C(=O)N[C@@H](CC(C)C)C(=O)N[C@@H](CCCCN)C(=O)N[C@@H](CCCCN)C(N)=O)[C@@H](C)CC)C(C)C` [PEXIGANAN] (H-GIGKFLKKAKKFGKAFVKILKK-NH2), which MIC (Micrococcus luteus [2]) is on record?
Answer: 0.75 µM (≈ 1.86 µg/mL)

Question: Which results are given for `C=C1NC(=O)[C@H]([C@@H](C)CC)NC(=O)[C@@H](NC(=O)/C(=C/C)NC(=O)[C@@H](N)[C@@H](C)CC)CSC[C@@H](C(=O)N[C@@H]2C(=O)N3CCC[C@H]3C(=O)NCC(=O)N[C@H](C(=O)N[C@@H](CCCCN)C(=O)NCc3cn(CCCC[C@H](N)C(=O)NCCOCCOCCOCCOCCC(=O)N[C@H](C(=O)N[C@@H](CC(=O)O)C(=O)N[C@@H](Cc4c[nH]c5ccccc45)C(=O)N[C@@H](CCCCN)C(=O)N[C@@H](CCCCN)C(=O)N[C@@H](CC(C)C)C(=O)N[C@@H](CC(C)C)C(=O)N[C@@H](CC(=O)O)C(=O)N[C@@H](C)C(=O)N[C@@H](C)C(=O)N[C@@H](CCCCN)C(=O)N[C@@H](CCC(N)=O)C(=O)N[C@H](C(=O)N[C@@H](CC(C)C)C(N)=O)[C@@H](C)CC)[C@@H](C)CC)nn3)CS[C@H]2C)NC(=O)[C@H](CC(C)C)NC1=O`?
Answer: Activity (Escherichia coli): inactive; MIC (Micrococcus luteus [2]): 3 µM (≈ 9.73 µg/mL); Activity (Micrococcus luteus [1]): Active; Activity (Pseudomonas aeruginosa): inactive

Question: Which MIC (Micrococcus luteus [2]) does the source give for `C[C@@H](c1ccccc1)N(CC(N)=O)C(=O)CN(C(=O)CN(CCCCN)C(=O)CN(C(=O)CN(C(=O)CN(CCCCN)C(=O)CN(C(=O)CN(C(=O)CN(CCCCN)C(=O)CN(C(=O)CN(C(=O)CNCCCCN)[C@@H](C)c1ccccc1)[C@@H](C)c1ccccc1)[C@@H](C)c1ccccc1)[C@@H](C)c1ccccc1)[C@@H](C)c1ccccc1)[C@@H](C)c1ccccc1)[C@@H](C)c1ccccc1` (H-[Nlys][Nspe][Nspe][Nlys][Nspe][Nspe][Nlys][Nspe][Nspe][Nlys][Nspe][Nspe]-NH2) here?
Answer: 1.5 µM (≈ 2.73 µg/mL)

Question: Which Activity (Escherichia coli) does the source give for `C=C(NC(=O)[C@@H](NC(=O)[C@H](Cc1cnc[nH]1)NC(=O)[C@@H](NC(=O)[C@H](CO)NC(=O)[C@@H]1CS[C@@H](C)[C@@H]2NC(=O)[C@H](C)NC(=O)[C@@H](NC(=O)[C@H](CCCCN)NC(=O)[C@H](CCSC)NC(=O)[C@H](CC(N)=O)NC(=O)[C@@H]3CS[C@@H](C)[C@H](NC(=O)[C@H](CCCCN)NC(=O)[C@@H]4CS[C@@H](C)[C@H](NC(=O)[C@@H]5CSC[C@H](NC(=O)/C(=C/C)NC(=O)[C@@H](N)[C@@H](C)CC)C(=O)N[C@@H]([C@@H](C)CC)C(=O)NC(=C)C(=O)N[C@@H](CC(C)C)C(=O)N5)C(=O)N5CCC[C@H]5C(=O)NCC(=O)N4)C(=O)NCC(=O)N[C@@H](C)C(=O)N[C@@H](CC(C)C)C(=O)N[C@@H](CCSC)C(=O)NCC(=O)N3)[C@H](C)SC[C@H](NC2=O)C(=O)N[C@@H](CC(N)=O)C(=O)N1)[C@@H](C)CC)C(C)C)C(=O)N[C@@H](CCCCN)C(=O)O` here?
Answer: inactive

Question: What about the MIC (Micrococcus luteus [2]) of the same molecule?
Answer: 0.0234 µM (≈ 0.0779 µg/mL)

Question: What about the Activity (Micrococcus luteus [1]) of the same molecule?
Answer: Active

Question: And the Activity (Pseudomonas aeruginosa)?
Answer: inactive
